{
  "source": "ChEMBL document CHEMBL1773023",
  "about": "“Potent and selective phosphopeptide mimetic prodrugs targeted to the Src homology 2 (SH2) domain of signal transducer and activator of transcription 3” (J Med Chem, 2011)",
  "key": {"[1]": {"molecular_target": "T1, Signal transducer and activator of transcription 3 (Homo sapiens, UniProt P40763)", "T1 sequence (P40763 whole entry, the tested form may be a part)": "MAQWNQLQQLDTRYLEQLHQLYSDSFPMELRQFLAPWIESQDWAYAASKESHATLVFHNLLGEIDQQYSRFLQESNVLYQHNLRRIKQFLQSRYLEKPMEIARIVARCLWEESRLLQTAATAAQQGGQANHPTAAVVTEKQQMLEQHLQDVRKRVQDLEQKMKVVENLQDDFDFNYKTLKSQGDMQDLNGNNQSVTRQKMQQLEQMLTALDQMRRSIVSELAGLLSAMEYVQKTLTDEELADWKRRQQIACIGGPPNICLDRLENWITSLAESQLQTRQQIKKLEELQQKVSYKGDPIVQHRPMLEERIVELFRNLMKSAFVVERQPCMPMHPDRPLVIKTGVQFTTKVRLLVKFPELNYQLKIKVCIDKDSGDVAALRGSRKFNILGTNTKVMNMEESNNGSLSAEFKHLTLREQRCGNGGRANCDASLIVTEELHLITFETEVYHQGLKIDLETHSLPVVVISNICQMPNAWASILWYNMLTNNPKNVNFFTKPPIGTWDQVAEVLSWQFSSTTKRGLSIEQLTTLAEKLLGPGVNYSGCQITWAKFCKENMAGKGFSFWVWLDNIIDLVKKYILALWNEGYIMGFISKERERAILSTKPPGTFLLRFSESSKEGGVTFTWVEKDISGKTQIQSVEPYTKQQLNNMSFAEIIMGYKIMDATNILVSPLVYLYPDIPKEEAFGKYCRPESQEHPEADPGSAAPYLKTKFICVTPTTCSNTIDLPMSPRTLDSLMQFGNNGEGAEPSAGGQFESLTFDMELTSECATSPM", "test": "Inhibition of SH2 domain of Stat3 constitutive phosphorylation at Tyr705 in human MDA-MB-468 cells at 5 uM after 30 mins by Western blotting", "assay_type": "cell-based", "method_in_brief": "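MDA-MB-468 cells given a single 5 μM prodrug dose and harvested at set times; pTyr705 and total Stat3 by Western blot of 12 μg lysate protein on 8% SDS-PAGE.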"}, "[2]": {"molecular_target": "Baculoviral IAP repeat-containing protein 5 (Homo sapiens) (UniProt O15392)", "sequence (O15392 whole entry)": "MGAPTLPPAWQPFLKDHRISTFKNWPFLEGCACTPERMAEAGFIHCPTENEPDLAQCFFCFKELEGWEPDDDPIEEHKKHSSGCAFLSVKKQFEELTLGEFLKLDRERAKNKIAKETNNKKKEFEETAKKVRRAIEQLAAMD", "test": "Inhibition of survivin in human HCC-827 cells at 5 uM after up to 48 hrs by Western blotting", "assay_type": "cell-based"}, "[3]": {"molecular_target": "Baculoviral IAP repeat-containing protein 5 (Homo sapiens) (UniProt O15392)", "test": "Inhibition of survivin in human MDA-MB-468 cells at 5 uM after up to 48 hrs by Western blotting", "assay_type": "cell-based"}, "[4]": {"molecular_target": "T1, Signal transducer and activator of transcription 3", "test": "Inhibition of SH2 domain of Stat3 in human MDA-MB-468 cells assessed as reduction of phosphorylated Stat3 level in cell nucleus at 5 uM after 2 hrs by fluorescence immunohistochemical analysis", "assay_type": "cell-based", "method_in_brief": "(§1)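 MDA-MB-468 cells on slides treated with 5 μM prodrug or DMSO for 2 h, fixed in 4% paraformaldehyde, permeabilized with 0.5% Triton X-100, blocked in 3% BSA, stained with anti-pTyr705 Stat3 and Alexa Fluor 594 secondary; confocal imaging at fixed microscope settings.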"}, "[5]": {"molecular_target": "T1, Signal transducer and activator of transcription 3", "test": "Inhibition of SH2 domain of Stat3 constitutive phosphorylation at Tyr705 in human MDA-MB-468 cells at 5 uM after 2 hrs by fluorescence immunohistochemical analysis", "assay_type": "cell-based", "method_in_brief": "as §1"}, "[6]": {"molecular_target": "T2, Signal transducer and activator of transcription 5A (Homo sapiens) (UniProt P42229)", "T2 sequence (whole entry)": "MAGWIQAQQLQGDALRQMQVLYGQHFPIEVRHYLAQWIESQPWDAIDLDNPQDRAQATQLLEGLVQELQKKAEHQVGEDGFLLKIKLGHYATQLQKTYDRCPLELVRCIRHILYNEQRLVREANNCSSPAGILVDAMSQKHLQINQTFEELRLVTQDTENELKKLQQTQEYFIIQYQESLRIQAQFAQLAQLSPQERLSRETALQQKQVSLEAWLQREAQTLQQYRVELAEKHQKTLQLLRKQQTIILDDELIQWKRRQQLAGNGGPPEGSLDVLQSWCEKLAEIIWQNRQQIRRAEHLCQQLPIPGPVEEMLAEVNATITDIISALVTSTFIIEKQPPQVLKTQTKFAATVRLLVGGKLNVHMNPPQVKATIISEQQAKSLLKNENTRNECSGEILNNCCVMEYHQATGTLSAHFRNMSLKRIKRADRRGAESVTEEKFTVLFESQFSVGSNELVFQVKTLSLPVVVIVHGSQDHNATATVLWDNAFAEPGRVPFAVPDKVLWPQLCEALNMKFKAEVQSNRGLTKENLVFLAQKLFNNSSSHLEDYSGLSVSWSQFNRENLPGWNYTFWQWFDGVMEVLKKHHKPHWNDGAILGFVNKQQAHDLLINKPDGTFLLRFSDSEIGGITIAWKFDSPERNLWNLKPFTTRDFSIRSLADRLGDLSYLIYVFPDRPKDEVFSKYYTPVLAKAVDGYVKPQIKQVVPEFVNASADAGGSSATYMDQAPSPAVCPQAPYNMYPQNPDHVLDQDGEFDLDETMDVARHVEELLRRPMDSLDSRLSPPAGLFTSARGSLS", "test": "Inhibition of EGF-induced SH2 domain of Stat5 phosphorylation at Tyr694 in human MDA-MB-468 cells at 5 uM treated 1.5 hrs before EGF challenge measured after 30 mins by Western blotting", "assay_type": "cell-based", "method_in_brief": "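MDA-MB-468 cells pretreated 1.5 h with prodrug (5 μM), then EGF 100 ng/mL for 30 min; lysates split onto three PVDF blots probed for phospho/total Stat3, pSer473/total Akt, and phospho/total Stat5.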"}, "[7]": {"molecular_target": "T3, Signal transducer and activator of transcription 1-alpha/beta (Homo sapiens) (UniProt P42224)", "T3 sequence (whole entry)": "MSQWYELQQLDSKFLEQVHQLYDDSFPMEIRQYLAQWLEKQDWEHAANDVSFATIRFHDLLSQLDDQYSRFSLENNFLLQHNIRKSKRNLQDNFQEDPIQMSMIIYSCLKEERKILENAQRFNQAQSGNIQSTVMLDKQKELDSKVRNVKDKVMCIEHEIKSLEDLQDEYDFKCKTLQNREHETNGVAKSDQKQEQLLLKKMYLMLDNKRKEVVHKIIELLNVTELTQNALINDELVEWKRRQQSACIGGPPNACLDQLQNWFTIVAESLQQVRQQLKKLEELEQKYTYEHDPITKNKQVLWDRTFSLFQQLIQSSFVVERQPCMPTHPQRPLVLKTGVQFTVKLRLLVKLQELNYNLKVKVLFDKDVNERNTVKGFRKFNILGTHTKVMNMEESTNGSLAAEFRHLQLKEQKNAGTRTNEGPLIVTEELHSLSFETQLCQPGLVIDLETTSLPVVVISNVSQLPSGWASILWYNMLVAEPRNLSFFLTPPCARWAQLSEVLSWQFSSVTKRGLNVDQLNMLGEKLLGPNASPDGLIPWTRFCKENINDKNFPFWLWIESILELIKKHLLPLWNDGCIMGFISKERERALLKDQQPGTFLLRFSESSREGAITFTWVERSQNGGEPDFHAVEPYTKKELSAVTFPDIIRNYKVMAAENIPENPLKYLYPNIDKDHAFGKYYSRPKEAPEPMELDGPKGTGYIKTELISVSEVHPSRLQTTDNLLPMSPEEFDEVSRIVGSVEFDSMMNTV", "test": "Inhibition of IFN-gamma-induced Stat1 phosphorylation at Tyr701 in human MDA-MB-468 cells treated 1.5 hrs before IFN-gamma challenge measured after 30 mins by Western blotting", "assay_type": "cell-based", "method_in_brief": "(§2)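 MDA-MB-468 cells exposed to rising prodrug concentrations for 1.5 h, then interferon γ 25 ng/mL for 30 min; Western blot for pTyr701 and total Stat1.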"}, "[8]": {"molecular_target": "T3, Signal transducer and activator of transcription 1-alpha/beta (Homo sapiens)", "test": "Inhibition of IFN-gamma-induced Stat1 phosphorylation at Tyr701 in human MDA-MB-468 cells at 5 uM treated 1.5 hrs before IFN-gamma challenge measured after 30 mins by Western blotting", "assay_type": "cell-based", "method_in_brief": "as §2"}, "MDA-MB-468": {"test_system": "MDA-MB-468", "test": "Decrease of cyclin D1 gene expression in human MDA-MB-468 cells at 5 uM", "assay_type": "functional, cell-based"}, "[9]": {"molecular_target": "T1, Signal transducer and activator of transcription 3", "test": "Inhibition of SH2 domain of Stat3 phosphorylation at Tyr705 in human HCC-827 cells at 5 uM after 24 hrs by Western blotting", "assay_type": "cell-based", "method_in_brief": "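HCC-827 NSCLC cells treated with 5 μM prodrug and sampled over a time course from 10 min to 24 h; pStat3 by Western blot.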"}, "[10]": {"molecular_target": "T1, Signal transducer and activator of transcription 3", "test": "Inhibition of constitutive SH2 domain of Stat3 phosphorylation at Tyr705 in human SKOV3-ip cells at 1 uM measured after 2 hrs by Western blotting"}},
  "note": "Active and inactive are the calls of the source. No cut-off for these calls is given here.",
  "data": [
    {"smiles": "C/C(=C\\C(=O)N[C@H]1CCc2cccc3c2N(C1=O)[C@H](C(=O)N[C@H](C)CCC(N)=O)C3)c1ccc(C(F)(F)P(=O)(OCOC(=O)C(C)(C)C)OCOC(=O)C(C)(C)C)cc1", "values": [
      {"measurement": "inhibition", "setting": "[1]", "value": "Active"},
      {"measurement": "inhibition", "setting": "[2]", "value": "Active"},
      {"measurement": "inhibition", "setting": "[3]", "value": "Active"},
      {"measurement": "inhibition", "setting": "[4]", "value": "Active"},
      {"measurement": "inhibition", "setting": "[5]", "value": "Active"},
      {"measurement": "inhibition", "setting": "[6]", "value": "inactive"},
      {"measurement": "inhibition", "setting": "[7]", "value": "Dose-dependent effect"},
      {"measurement": "inhibition", "setting": "[8]", "value": "Active"},
      {"measurement": "Activity", "setting": "MDA-MB-468", "value": "inactive"},
      {"measurement": "inhibition", "setting": "[9]", "value": "Active"},
      {"measurement": "inhibition", "setting": "[10]", "value": "Active"}
    ]}
  ]
}
